# Data: ChEMBL document CHEMBL4346701, “Synthesis and biological evaluation of tryptophan-derived rhodanine derivatives as PTP1B inhibitors and anti-bacterial agents” (Eur J Med Chem, 2019)
# Legend:
# [1] = tested on: Staphylococcus aureus; test: Antibacterial activity against Quinolone-resistant Staphylococcus aureus CCARM 3519 assessed as reduction in bacterial cell growth incubated for 24 hrs by ELISA; format: functional; conditions: CCARM 3519, 24 h
# In short: (§1)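 MICs determined by serial dilution in 96-well microtiter plates. The strain panel included Gram-positive S. aureus strains and multidrug-resistant clinical isolates. Gatifloxacin, moxifloxacin, norfloxacin and oxacillin served as antibacterial positive controls.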
# [2] = tested on: Staphylococcus aureus; test: Antibacterial activity against Staphylococcus aureus KCTC209 assessed as reduction in bacterial cell growth incubated for 24 hrs by ELISA; format: functional; conditions: KCTC209, 24 h; in short: as §1
# [3] = tested on: Staphylococcus aureus; test: Antibacterial activity against Methicillin-resistant Staphylococcus aureus CCARM 3506 assessed as reduction in bacterial cell growth incubated for 24 hrs by ELISA; format: functional; conditions: CCARM 3506, 24 h; in short: as §1
# [4] = tested on: Staphylococcus aureus; test: Antibacterial activity against Quinolone-resistant Staphylococcus aureus CCARM 3505 assessed as reduction in bacterial cell growth incubated for 24 hrs by ELISA; format: functional; conditions: CCARM 3505, 24 h; in short: as §1
# [5] = tested on: Pseudomonas aeruginosa; test: Antibacterial activity against Pseudomonas aeruginosa 2742 assessed as reduction in bacterial cell growth incubated for 24 hrs by ELISA; format: functional; conditions: Pseudomonas aeruginosa, 2742, 24 h
# In short: (§2)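 MIC determined by serial dilution in 96-well microtiter plates. Strains used were E. coli 1924 and P. aeruginosa 2742 (Gram-negative), S. mutans 3289 (Gram-positive) and the fungus C. albicans 7535. Gatifloxacin, moxifloxacin, norfloxacin and oxacillin served as antibacterial reference agents, and fluconazole as the antifungal reference.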
# [6] = tested on: Streptococcus mutans; test: Antibacterial activity against Streptococcus mutans KCTC3289 assessed as reduction in bacterial cell growth incubated for 24 hrs by ELISA; format: functional; conditions: KCTC3289, 24 h; in short: as §2
# [7] = tested on: Escherichia coli; test: Antibacterial activity against Escherichia coli 1924 assessed as reduction in bacterial cell growth incubated for 24 hrs by ELISA; format: functional; conditions: Escherichia coli, 1924, 24 h; in short: as §2
# [8] = tested on: Candida albicans; test: Antifungal activity against Candida albicans 7535 assessed as reduction in bacterial cell growth incubated for 24 hrs by ELISA; format: functional; conditions: Candida albicans, 7535, 24 h; in short: as §2
# [9] = tested on: Staphylococcus aureus; test: Antibacterial activity against Methicillin-resistant Staphylococcus aureus CCARM 3167 assessed as reduction in bacterial cell growth incubated for 24 hrs by ELISA; format: functional; conditions: CCARM 3167, 24 h; in short: as §1
# [10] = molecular target: T1, Tyrosine-protein phosphatase non-receptor type 1 (Homo sapiens, UniProt P18031); test: Inhibition of human recombinant GST-tagged PTP1B expressed in Escherichia coli BL21 (DE3) using pNPP as substrate measured for 2 mins by colorimetric analysis
# T1 sequence (P18031 whole entry): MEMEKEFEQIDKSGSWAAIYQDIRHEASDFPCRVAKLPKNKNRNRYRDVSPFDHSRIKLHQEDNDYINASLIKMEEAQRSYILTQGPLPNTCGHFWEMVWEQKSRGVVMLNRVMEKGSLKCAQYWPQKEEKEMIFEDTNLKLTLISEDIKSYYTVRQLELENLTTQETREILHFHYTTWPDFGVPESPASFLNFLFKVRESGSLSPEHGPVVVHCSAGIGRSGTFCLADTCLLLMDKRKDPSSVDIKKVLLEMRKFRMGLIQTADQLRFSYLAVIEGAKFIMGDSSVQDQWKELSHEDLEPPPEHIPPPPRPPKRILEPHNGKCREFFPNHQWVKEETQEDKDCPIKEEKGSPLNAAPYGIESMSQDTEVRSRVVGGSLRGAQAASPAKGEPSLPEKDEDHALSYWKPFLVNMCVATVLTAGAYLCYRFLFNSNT
# [11] = tested on: Staphylococcus aureus; test: Antibacterial activity against Staphylococcus aureus KCTC503 assessed as reduction in bacterial cell growth incubated for 24 hrs by ELISA; format: functional; conditions: KCTC503, 24 h; in short: as §1
# [12] = tested on: Staphylococcus aureus; test: Antibacterial activity against Staphylococcus aureus RN4220 assessed as reduction in bacterial cell growth incubated for 24 hrs by ELISA; format: functional; conditions: RN4220, 24 h; in short: as §1
SMILES,MIC [1] [µg/mL],MIC [2] [µg/mL],MIC [3] [µg/mL],MIC [4] [µg/mL],MIC [5] [µg/mL],MIC [6] [µg/mL],MIC [7] [µg/mL],MIC [8] [µg/mL],MIC [9] [µg/mL],IC50 [10] [nM],MIC [11] [µg/mL],MIC [12] [µg/mL]
COc1cc(/C=C2\SC(=S)N(C(Cc3c[nH]c4ccccc34)C(=O)O)C2=O)ccc1OCc1ccc(Br)cc1 (stereo not drawn),8,4,4,4,> 64,8,8,> 64,4,3180,4,4
COc1c(N2CCNC(C)C2)c(F)cc2c(=O)c(C(=O)O)cn(C3CC3)c12 (stereo not drawn) [GATIFLOXACIN],4,2,2,8,1,0.25,2,,2,,4,0.25
COc1cc(/C=C2\SC(=S)N(C(Cc3c[nH]c4ccccc34)C(=O)O)C2=O)ccc1OCc1ccc(Cl)cc1 (stereo not drawn),4,4,4,4,> 64,4,4,> 64,4,4360,4,2
O=C(O)C(Cc1c[nH]c2ccccc12)N1C(=O)/C(=C/c2ccc(OCc3ccc(Cl)cc3Cl)cc2)SC1=S (stereo not drawn),16,4,8,8,> 64,8,8,> 64,8,3380,8,4
O=C(O)C(Cc1c[nH]c2ccccc12)N1C(=O)/C(=C/c2cccc(OCc3ccc(Br)cc3)c2)SC1=S (stereo not drawn),4,4,8,8,> 64,4,8,> 64,8,2700,4,2
COc1ccccc1COc1ccc2cc(/C=C3\SC(=S)N(C(Cc4c[nH]c5ccccc45)C(=O)O)C3=O)ccc2c1 (stereo not drawn),8,,8,8,> 64,8,16,> 64,8,1530,,8
Cc1ccc(COc2ccc(/C=C3\SC(=S)N(C(Cc4c[nH]c5ccccc45)C(=O)O)C3=O)cc2)cc1 (stereo not drawn),16,4,8,8,> 64,4,8,> 64,8,5930,8,4
COc1cccc(COc2ccc3cc(/C=C4\SC(=S)N(C(Cc5c[nH]c6ccccc56)C(=O)O)C4=O)ccc3c2)c1 (stereo not drawn),16,,16,8,> 64,8,16,> 64,8,1670,,8
O=C(O)C(Cc1c[nH]c2ccccc12)N1C(=O)/C(=C/c2ccc3cc(OCc4cccc(Cl)c4)ccc3c2)SC1=S (stereo not drawn),8,,4,8,> 64,2,2,> 64,2,720,,4
OC(Cn1cncn1)(Cn1cncn1)c1ccc(F)cc1F [FLUCONAZOLE],,,,,,,,1,,,,
COc1cc(/C=C2\SC(=S)N(C(Cc3c[nH]c4ccccc34)C(=O)O)C2=O)ccc1OCc1ccc(C)cc1 (stereo not drawn),8,2,2,2,> 64,2,2,> 64,4,3600,4,2
COc1ccc(COc2ccc3cc(/C=C4\SC(=S)N(C(Cc5c[nH]c6ccccc56)C(=O)O)C4=O)ccc3c2)cc1 (stereo not drawn),8,,8,8,> 64,8,16,> 64,8,1450,,8
